16 compounds from ChEMBL document CHEMBL5518184, “Structural basis for specific inhibition of salicylate synthase from Mycobacterium abscessus” (Eur J Med Chem, 2024) can be followed below.

Series [1] can be described thus: Inhibition of Mycobacterium abscessus ATCC 19977 salicylate synthase expressed in Escherichia coli BL21 (DE3) cells using chorismic acid as substrate by fluorimetric assay. On the set-up: species or system Mycobacteroides abscessus. In short, it runs like this:
(§1)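 Purified enzyme (IMAC plus gel filtration) at 1–2 μM in 50 mM Hepes pH 7.5, 5 mM MgCl₂, 37 °C, with 50 μM chorismic acid; fluorimetric read-out at Ex 305 / Em 420 nm. IC50 measured over 0.1–200 μM inhibitor for compounds leaving under 30 % residual activity at 100 μM, fitted as A[I] = A[0]·(1 − [I]/([I]+IC50)).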

For series [2], the system named is Mycobacteroides abscessus. Briefly: Inhibition of Mycobacterium abscessus ATCC 19977 salicylate synthase expressed in Escherichia coli BL21 (DE3) cells using chorismic acid as substrate assessed as residual activity at 100 uM by fluorimetric assay relative to control. In short, it runs like this: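 Enzyme purified by IMAC and gel filtration, used at 1–2 μM in 50 mM Hepes pH 7.5 with 5 mM MgCl₂ at 37 °C. Reaction started with 50 μM chorismic acid; fluorescence read at Ex 305 / Em 420 nm. Compound tested at a fixed 100 μM; percent residual activity recorded.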

The subject of series [3] is Mycobacterium tuberculosis. The experiment in a line: Inhibition of Mycobacterium tuberculosis salicylate synthase expressed in Escherichia coli BL21 cells using chorismic acid as substrate assessed as residual activity at 100 uM by fluorimetric assay relative to control. In short, it runs like this:
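Recombinant His-purified enzyme (IMAC plus gel filtration), 1–2 μM, in 50 mM Hepes pH 7.5, 5 mM MgCl₂ at 37 °C. Reaction started with chorismic acid at a subsaturating 50 μM. Compound tested at a fixed 100 μM. Fluorescence monitored at Ex 305 nm / Em 420 nm, and activity expressed as % residual activity.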

Series [4] in a line: Inhibition of Mycobacterium tuberculosis salicylate synthase expressed in Escherichia coli BL21 cells using chorismic acid as substrate by fluorimetric assay. Summed up:
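Purified recombinant enzyme, 1–2 μM, in 50 mM Hepes pH 7.5, 5 mM MgCl₂ at 37 °C, with 50 μM chorismic acid. Fluorescence read at Ex 305 nm / Em 420 nm. Run only for compounds with residual activity below 30 % at 100 μM. Activity measured across 0.1–200 μM inhibitor and IC50 fitted as A[I] = A[0]·(1 − [I]/([I]+IC50)).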

The nature of series [5]: Inhibition of Mycobacterium abscessus ATCC 19977 salicylate synthase expressed in Escherichia coli BL21 (DE3) cells using chorismic acid as substrate in presence of BSA by fluorimetric assay. On the set-up: species or system Mycobacteroides abscessus. Summed up: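 IC50 determined in the standard fluorimetric chorismate assay (1–2 μM enzyme, 50 mM Hepes pH 7.5, 5 mM MgCl₂, 37 °C, 50 μM chorismic acid, Ex 305 / Em 420 nm) with 0.1 mg/mL BSA added.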

Series [6] can be described thus: Inhibition of Mycobacterium abscessus ATCC 19977 salicylate synthase expressed in Escherichia coli BL21 (DE3) cells using chorismic acid as substrate in presence of Triton X-100 by fluorimetric assay. More on the design: species or system Mycobacteroides abscessus. Summed up: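 IC50 determined in the standard fluorimetric chorismate assay (1–2 μM enzyme, 50 mM Hepes pH 7.5, 5 mM MgCl₂, 37 °C, 50 μM chorismic acid) with 0.01 % (v/v) Triton X-100 added as detergent.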

A short description of series [7]: Inhibition of Mycobacterium abscessus ATCC 19977 salicylate synthase expressed in Escherichia coli BL21 (DE3) cells using chorismic acid as substrate in presence of DTT by fluorimetric assay. On the set-up: species or system Mycobacteroides abscessus. In short, it runs like this: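 IC50 determined in the standard fluorimetric chorismate assay (1–2 μM enzyme, 50 mM Hepes pH 7.5, 5 mM MgCl₂, 37 °C, 50 μM chorismic acid) with 100 μM DTT added to rule out cysteine reactivity.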

Series [8] in a line: Cytotoxicity against human fibroblast assessed as viable cells at 10 uM incubated for 96 hrs by MTS assay relative to control. The settings on record: human fibroblasts, read-out: Activity. In kind it is toxicity, cell-based. Summed up: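 Juvenile human foreskin fibroblasts grown in DMEM with 10 % FBS, 1 % L-glutamine and penicillin/streptomycin; 1 × 10⁴ cells/well, treated after 24 h at 0.5, 1, 5 and 10 μM. After 96 h, viability read by MTS at 490 nm and expressed as percent of untreated cells; three independent experiments.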
Background: Tetrazolium assays rely on reduction of a dye to a coloured formazan, in cell work by metabolically active cells.

The nature of series [9]: Inhibition of Mycobacterium abscessus ATCC 19977 salicylate synthase expressed in Escherichia coli BL21 (DE3) cells by fluorimetric assay. More on the design: species or system Mycobacteroides abscessus. In short, it runs like this: as §1

For `NC(=O)c1cccc(-c2ccc(C(=O)O)o2)c1`, the IC50 (commonly the midpoint of a concentration-inhibition curve) in [1] amounted to 42.9 µM; in series [4], 31.4 µM. Besides, the Activity in [2] came out at 25.8%; in [3], 20.9%.

Take `O=C(O)c1ccc(-c2cccc(C(F)(F)F)c2)o1`: the Activity in series [2] worked out at 35%; in series [3] it was 42%.

On to `O=C(O)c1ccc(-c2cccc(Cl)c2)o1`, for which the Activity in series [2] stood at 88.3%; in series [3], 102%.

Take `O=C(O)c1cccc(-c2ccc(C(=O)O)o2)c1`: the Activity in [2] is 33.3%; in series [3], 27.2%. Inhibition in [4] was half-maximal at 35.2 µM (IC50).

Take `CNC(=O)c1cccc(-c2ccc(C(=O)O)o2)c1`: the results for the Activity in series [2] and in series [3] were 53.3% and 84%, respectively.

Take `N#Cc1cccc(-c2ccc(C(=O)O)o2)c1`: the IC50 in [1] turned out to be 12.1 µM; in [4], 6.3 µM. For the same compound, the values for the Activity in series [2] and in series [3] were 3.2% and 3.1%, respectively.

Regarding `NS(=O)(=O)c1ccc(-c2ccc(C(=O)O)o2)cc1`, 19.3 µM corresponded to half-maximal inhibition in [1] (IC50). Besides, the Activity in [2] amounted to 16%.

Take `CS(=O)(=O)c1cccc(-c2ccc(C(=O)O)o2)c1`: the figures for the IC50 in [1] and in series [4] were 3.6 µM and 34.9 µM, respectively. Besides, the Activity in series [2] turned out to be 5.4%; in [3], 25.8%.

In the case of `O=C(O)c1ccc(-c2cccc(O)c2)o1`, the results for the Activity in series [2] and in series [3] were 65% and 70.4%, respectively.

With `Cc1cccc(-c2ccc(C(=O)O)o2)c1`, the Activity turned out to be 54.7% in series [2] and 104% in series [3].

As for `COC(=O)c1ccc(-c2cccc(S(N)(=O)=O)c2)o1`, the Activity in [2] stood at 55.3%.

For `Nc1cccc(-c2ccc(C(=O)O)o2)c1`, the results for the Activity in [2] and in series [3] were 48.3% and 65.8%, respectively.

Regarding `NS(=O)(=O)c1ccccc1-c1ccc(C(=O)O)o1`, the Activity in series [2] stood at 97.1%.

Take `NS(=O)(=O)c1cccc(-c2ccc(C(=O)O)o2)c1`: the IC50 amounted to 2.6 µM in series [1]; 39.7 µM in [4]; 2.8 µM in series [5]; 2.8 µM in [6]; 3.3 µM in [7]. The Activity in series [2] worked out at 0.6%; in series [3] it was 28.6%. For the same compound, the viability at 96 h, 10 µM in [8] was determined as 99.5%.

Compound `O=C(O)c1ccc(-c2ccc(C(F)(F)F)cc2C(F)(F)F)o1` displayed an IC50 in series [9] of roughly 5 µM.

Take `NS(=O)(=O)c1cccc(-c2cccc(C(=O)O)c2)c1`: the Activity in [2] was found to be 89.4%.
